Source: ChEMBL document CHEMBL4014306, “Pyrazolopyrimidines as Potent Stimulators for Transient Receptor Potential Canonical 3/6/7 Channels” (J Med Chem, 2017)
Calls of active or inactive are those of the source. The calls are words filed in the database; no cut-off is given here.

What was measured:
Assay type in all cases: cell-based
[1] = molecular target: Transient receptor potential cation channel subfamily V member 1 (Homo sapiens) (UniProt Q8NER1); assay: Agonist activity at human TRPV1 expressed in HEK293 cells assessed as increase in intracellular calcium level at 33 uM measured for 2.5 mins by Fluo-8-AM dye based fluorescence assay
Transient receptor potential cation channel subfamily V member 1 (Homo sapiens), sequence (Q8NER1 whole entry, the tested form may be a part): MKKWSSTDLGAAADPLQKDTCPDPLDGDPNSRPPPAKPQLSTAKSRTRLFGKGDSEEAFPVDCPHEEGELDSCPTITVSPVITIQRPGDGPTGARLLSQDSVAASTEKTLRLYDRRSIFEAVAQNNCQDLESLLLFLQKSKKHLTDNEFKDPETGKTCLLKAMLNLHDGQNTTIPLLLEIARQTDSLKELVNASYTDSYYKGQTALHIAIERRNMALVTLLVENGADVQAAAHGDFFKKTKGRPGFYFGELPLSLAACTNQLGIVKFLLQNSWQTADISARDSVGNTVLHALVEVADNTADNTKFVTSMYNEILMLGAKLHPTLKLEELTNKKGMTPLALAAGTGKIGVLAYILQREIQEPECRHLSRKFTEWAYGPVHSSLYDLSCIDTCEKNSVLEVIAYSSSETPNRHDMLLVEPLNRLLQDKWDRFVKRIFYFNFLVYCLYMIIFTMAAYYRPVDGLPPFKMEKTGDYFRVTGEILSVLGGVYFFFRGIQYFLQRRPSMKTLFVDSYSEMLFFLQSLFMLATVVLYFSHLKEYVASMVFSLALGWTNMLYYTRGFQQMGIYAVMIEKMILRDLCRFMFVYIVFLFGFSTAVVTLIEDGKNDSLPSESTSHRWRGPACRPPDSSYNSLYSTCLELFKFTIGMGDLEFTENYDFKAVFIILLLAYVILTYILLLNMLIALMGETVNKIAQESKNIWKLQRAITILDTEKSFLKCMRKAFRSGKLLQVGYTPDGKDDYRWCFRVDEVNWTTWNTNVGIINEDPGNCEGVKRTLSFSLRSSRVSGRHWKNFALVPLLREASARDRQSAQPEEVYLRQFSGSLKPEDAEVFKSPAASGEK

[2] = molecular target: T1, Short transient receptor potential channel 6 (Mus musculus, UniProt Q61143); assay: Agonist activity at mouse TRPC6 expressed in HEK293 cells co-expressing Gq11-PLCbeta fused M5 receptor assessed as peak current changes at +80 mV by whole cell patch-clamp method
T1 sequence (Q61143 whole entry): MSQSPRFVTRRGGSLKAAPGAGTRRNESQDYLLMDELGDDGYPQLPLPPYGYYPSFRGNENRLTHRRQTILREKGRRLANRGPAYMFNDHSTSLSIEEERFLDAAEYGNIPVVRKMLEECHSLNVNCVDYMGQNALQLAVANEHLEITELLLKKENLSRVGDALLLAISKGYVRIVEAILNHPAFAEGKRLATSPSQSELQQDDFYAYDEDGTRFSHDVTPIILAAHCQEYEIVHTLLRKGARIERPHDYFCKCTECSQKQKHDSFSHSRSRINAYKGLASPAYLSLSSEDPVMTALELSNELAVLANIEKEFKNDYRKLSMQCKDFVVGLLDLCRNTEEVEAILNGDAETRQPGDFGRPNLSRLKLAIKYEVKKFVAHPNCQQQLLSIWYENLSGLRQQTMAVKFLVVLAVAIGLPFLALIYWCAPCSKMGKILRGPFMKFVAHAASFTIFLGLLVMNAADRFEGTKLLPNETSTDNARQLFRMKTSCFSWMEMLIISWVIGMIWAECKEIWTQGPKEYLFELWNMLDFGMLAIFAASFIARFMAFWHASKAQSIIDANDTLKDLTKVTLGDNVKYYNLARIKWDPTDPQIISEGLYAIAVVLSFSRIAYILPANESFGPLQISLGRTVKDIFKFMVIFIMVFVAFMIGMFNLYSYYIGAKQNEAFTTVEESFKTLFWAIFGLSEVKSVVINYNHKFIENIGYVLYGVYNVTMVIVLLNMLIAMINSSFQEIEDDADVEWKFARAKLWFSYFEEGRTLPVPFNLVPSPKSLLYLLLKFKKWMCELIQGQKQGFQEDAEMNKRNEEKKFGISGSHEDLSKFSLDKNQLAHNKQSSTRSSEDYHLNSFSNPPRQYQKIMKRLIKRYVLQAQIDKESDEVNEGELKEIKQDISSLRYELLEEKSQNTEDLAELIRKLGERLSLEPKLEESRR
Procedure, shortened: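 Whole-cell patch clamp of TRPC6/M5 HEK293 cells. Pipette solution: 110 CsCl, 10 BAPTA, 4.77 CaCl2 (400 nM free Ca2+), pH 7.2. Bath at 0.1 mM Ca2+, pH 7.4. Ramps from +100 to −100 mV (100 ms) every 1 s from a 0 mV holding potential. Concentrations of 0.1–100 μM applied consecutively by perfusion. EC50 from currents at +80 mV.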

[3] = molecular target: T1, Short transient receptor potential channel 6; assay: Agonist activity at mouse TRPC6 expressed in HEK293 cells co-expressing Gq11-PLCbeta fused M5 receptor assessed as increase in intracellular calcium level measured for 2.5 mins by Fluo-8-AM dye-based fluorescence assay; settings: read-out: EC50
[4] = molecular target: Transient receptor potential cation channel subfamily M member 8 (Mus musculus) (UniProt Q8R4D5); assay: Agonist activity at mouse TRPM8 expressed in HEK293 cells assessed as increase in intracellular calcium level at 33 uM measured for 2.5 mins by Fluo-8-AM dye based fluorescence assay
Transient receptor potential cation channel subfamily M member 8 (Mus musculus), sequence (Q8R4D5 whole entry): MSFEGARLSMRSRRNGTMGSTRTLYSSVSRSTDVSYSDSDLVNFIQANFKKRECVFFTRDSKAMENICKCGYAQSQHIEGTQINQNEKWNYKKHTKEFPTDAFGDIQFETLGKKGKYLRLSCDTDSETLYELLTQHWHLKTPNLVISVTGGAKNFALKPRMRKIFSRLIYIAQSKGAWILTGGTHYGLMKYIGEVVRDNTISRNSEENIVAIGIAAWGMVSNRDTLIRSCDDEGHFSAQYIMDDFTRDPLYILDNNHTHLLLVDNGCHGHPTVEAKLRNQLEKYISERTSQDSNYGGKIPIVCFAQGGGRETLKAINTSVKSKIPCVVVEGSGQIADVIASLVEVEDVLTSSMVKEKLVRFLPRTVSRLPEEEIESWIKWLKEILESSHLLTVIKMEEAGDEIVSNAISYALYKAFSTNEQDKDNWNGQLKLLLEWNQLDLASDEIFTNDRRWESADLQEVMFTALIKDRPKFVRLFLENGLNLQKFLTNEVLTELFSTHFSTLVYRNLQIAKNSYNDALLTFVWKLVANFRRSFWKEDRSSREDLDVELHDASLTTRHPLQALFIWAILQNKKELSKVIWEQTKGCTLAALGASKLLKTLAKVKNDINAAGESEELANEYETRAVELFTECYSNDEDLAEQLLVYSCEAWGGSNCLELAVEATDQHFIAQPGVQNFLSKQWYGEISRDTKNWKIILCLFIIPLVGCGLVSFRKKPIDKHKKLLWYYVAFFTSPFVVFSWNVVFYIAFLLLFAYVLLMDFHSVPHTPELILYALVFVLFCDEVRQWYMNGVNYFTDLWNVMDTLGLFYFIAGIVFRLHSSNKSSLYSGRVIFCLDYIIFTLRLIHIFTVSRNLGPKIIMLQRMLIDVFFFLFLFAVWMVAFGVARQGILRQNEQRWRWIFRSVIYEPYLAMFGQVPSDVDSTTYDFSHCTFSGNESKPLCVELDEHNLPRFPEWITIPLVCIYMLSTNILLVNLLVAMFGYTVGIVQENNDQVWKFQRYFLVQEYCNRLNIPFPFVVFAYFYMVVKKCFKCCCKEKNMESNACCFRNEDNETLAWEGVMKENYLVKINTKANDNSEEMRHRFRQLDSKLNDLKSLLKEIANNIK

[5] = molecular target: T2, Short transient receptor potential channel 5 (Homo sapiens) (UniProt Q9UL62); assay: Agonist activity at human TRPC5 expressed in HEK293 cells assessed as induction of membrane depolarization at 33 uM measured for 2.5 mins by FLIPR membrane potential dye-based fluorescence assay
T2 sequence (whole entry): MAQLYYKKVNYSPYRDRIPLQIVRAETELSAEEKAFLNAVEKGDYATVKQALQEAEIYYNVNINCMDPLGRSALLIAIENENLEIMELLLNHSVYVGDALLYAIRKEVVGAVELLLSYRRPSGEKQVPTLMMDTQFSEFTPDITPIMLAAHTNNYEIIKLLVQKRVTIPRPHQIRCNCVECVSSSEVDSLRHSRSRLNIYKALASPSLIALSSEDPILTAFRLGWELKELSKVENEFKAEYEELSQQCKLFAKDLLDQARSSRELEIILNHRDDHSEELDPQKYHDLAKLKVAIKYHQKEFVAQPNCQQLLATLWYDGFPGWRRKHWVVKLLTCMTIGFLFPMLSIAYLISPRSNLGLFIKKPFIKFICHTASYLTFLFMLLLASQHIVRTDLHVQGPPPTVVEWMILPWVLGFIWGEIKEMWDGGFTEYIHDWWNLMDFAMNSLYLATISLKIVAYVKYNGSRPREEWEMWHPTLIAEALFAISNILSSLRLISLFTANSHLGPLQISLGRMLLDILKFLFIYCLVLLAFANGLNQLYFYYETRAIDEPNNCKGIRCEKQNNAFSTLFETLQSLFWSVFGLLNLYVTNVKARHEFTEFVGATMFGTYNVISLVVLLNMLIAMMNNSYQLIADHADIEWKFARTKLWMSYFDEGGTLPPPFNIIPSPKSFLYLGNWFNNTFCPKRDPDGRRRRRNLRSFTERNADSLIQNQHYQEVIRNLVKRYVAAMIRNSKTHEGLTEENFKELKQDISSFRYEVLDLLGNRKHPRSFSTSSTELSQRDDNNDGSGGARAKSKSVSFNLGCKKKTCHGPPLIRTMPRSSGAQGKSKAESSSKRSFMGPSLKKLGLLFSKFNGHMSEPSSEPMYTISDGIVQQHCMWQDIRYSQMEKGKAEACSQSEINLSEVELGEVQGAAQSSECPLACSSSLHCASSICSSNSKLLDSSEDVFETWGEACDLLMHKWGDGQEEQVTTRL

Activity [1]	EC50 [2] [nM]	EC50 [3] [µM]	Activity [4]	Activity [5]	Structure (SMILES)
inactive	890	–	inactive	inactive	CCOC(=O)N1CCC(c2cc(O)n3nc(C)c(-c4ccc(C(F)(F)F)cc4)c3n2)CC1
inactive	2050	7.79	inactive	inactive	Cc1nn2c(O)cc(C3CCN(C(=O)OCc4ccccc4)CC3)nc2c1-c1ccc(Cl)cc1
inactive	3240	3.91	inactive	inactive	Cc1nn2c(O)cc(C3CCN(C(=O)OCc4ccccc4)CC3)nc2c1-c1ccc(F)cc1

Structure (SMILES)	Activity [1]	EC50 [2] [nM]	EC50 [3] [µM]	Activity [4]	Activity [5]
CCOC(=O)N1CCC(c2cc(O)n3nc(C)c(-c4ccc(F)cc4)c3n2)CC1	inactive	2500 to 6280	4.66	inactive	inactive
